Series [1] deals with 3',5'-cyclic-AMP phosphodiesterase 4B (Homo sapiens, UniProt Q07343). Briefly: Inhibition of PDE4B1 expressed in yeast. A digest of the protocol: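 Human recombinant PDE4A4, PDE4B1 or PDE4D3 made in galactose-induced […]; dialysed extracts (~4 μg protein) used. Hydrolysis of 15 nM [3H]-cAMP in 50 mM Tris pH 7.5, 8.3 mM MgCl2, 1.7 mM EGTA, final DMSO 5%, 60 min at room temperature. Reaction stopped with SPA beads, then scintillation counted. Compounds tested 10 μM to 10 pM in duplicate; IC50 calculated.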

The target of series [2] is 3',5'-cyclic-AMP phosphodiesterase 4A (Homo sapiens, UniProt P27815). Briefly: Inhibition of PDE4A4 expressed in yeast.
Series [3] deals with 3',5'-cyclic-AMP phosphodiesterase 4D (Homo sapiens, UniProt Q08499). Briefly: Inhibition of PDE4D3 expressed in yeast.
The test system of series [4] is Blood. Description: Antiinflammatory activity against LPS-induced TNFalpha production in human whole blood by ELISA. It counts as functional, tissue-based. A digest of the protocol: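 Human whole blood preincubated at 37 °C for 10 min with LPS at final 1 μg/mL; inhibitors in 100% DMSO added at increasing concentrations, blood (LPS-free for controls) incubated 24 h at 37 °C under agitation. Reaction stopped on ice with PBS and centrifugation; serum TNFα measured by sandwich ELISA, TMB substrate, 450 nm. Experiments run 2-3 times, duplicates averaged, given as pg/mL.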
In general terms: An ELISA detects its analyte on a solid surface through an enzyme-linked reagent.

A short description of series [5]: Apparent permeability from apical to basolateral side of human Caco-2 cells. It counts as ADME, cell-based. A digest of the protocol:
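Caco-2 cells seeded at 500 000 cells/well on collagen-coated PET membranes (1 μm pores), differentiated and used six days post-seeding. Compound applied in HBSS with 10 mM Hepes and 25 mM glucose, pH 7.4, at most 1% DMSO, on the apical side. Samples taken after 3 h and analysed by HPLC-UV. [3H]mannitol 115 nM served as integrity control.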
For orientation: Passage across Caco-2 layers is used to estimate intestinal permeability.

Sequence of 3',5'-cyclic-AMP phosphodiesterase 4D (Q08499 whole entry): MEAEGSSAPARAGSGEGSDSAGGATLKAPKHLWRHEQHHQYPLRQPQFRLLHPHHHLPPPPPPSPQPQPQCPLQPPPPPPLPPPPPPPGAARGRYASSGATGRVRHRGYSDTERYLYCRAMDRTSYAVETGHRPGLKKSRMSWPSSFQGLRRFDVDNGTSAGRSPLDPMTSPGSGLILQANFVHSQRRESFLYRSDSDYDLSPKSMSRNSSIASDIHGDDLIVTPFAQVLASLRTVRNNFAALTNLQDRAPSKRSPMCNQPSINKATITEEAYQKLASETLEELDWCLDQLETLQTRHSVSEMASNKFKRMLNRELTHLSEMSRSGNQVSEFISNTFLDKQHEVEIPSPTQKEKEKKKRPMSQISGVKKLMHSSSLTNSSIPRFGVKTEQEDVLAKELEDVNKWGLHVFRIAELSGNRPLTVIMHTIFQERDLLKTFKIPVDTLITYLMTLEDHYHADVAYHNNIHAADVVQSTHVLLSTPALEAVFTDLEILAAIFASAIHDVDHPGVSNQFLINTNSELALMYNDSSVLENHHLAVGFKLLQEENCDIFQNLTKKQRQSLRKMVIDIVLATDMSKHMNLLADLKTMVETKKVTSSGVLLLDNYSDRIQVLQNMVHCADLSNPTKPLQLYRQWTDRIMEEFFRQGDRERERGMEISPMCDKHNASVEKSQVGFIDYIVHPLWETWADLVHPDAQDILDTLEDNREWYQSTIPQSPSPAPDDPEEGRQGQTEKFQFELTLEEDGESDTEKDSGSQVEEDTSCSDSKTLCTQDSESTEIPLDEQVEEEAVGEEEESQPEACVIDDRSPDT
Sequence of 3',5'-cyclic-AMP phosphodiesterase 4A (P27815 whole entry): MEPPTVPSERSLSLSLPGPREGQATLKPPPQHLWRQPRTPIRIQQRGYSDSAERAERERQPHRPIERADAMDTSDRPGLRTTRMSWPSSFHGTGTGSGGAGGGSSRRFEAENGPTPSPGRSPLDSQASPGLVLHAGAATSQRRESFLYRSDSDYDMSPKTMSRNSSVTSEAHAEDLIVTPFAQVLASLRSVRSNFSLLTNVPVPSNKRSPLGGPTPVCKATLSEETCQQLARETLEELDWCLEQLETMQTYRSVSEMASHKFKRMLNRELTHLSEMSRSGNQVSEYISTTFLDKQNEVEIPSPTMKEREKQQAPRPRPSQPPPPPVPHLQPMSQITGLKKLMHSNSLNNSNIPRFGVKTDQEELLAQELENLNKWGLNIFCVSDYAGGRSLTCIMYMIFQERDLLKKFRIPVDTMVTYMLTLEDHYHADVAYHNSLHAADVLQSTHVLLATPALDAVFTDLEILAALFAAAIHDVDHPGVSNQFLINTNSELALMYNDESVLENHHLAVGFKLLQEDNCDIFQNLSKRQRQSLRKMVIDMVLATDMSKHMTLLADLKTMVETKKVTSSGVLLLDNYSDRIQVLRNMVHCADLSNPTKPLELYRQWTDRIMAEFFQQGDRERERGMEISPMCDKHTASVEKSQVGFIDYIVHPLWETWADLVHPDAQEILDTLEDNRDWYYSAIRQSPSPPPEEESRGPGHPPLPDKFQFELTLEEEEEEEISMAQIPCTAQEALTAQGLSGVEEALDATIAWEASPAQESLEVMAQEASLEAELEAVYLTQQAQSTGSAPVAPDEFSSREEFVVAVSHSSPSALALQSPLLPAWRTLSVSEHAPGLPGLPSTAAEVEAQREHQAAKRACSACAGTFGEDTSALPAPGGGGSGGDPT
Sequence of 3',5'-cyclic-AMP phosphodiesterase 4B (Q07343 whole entry): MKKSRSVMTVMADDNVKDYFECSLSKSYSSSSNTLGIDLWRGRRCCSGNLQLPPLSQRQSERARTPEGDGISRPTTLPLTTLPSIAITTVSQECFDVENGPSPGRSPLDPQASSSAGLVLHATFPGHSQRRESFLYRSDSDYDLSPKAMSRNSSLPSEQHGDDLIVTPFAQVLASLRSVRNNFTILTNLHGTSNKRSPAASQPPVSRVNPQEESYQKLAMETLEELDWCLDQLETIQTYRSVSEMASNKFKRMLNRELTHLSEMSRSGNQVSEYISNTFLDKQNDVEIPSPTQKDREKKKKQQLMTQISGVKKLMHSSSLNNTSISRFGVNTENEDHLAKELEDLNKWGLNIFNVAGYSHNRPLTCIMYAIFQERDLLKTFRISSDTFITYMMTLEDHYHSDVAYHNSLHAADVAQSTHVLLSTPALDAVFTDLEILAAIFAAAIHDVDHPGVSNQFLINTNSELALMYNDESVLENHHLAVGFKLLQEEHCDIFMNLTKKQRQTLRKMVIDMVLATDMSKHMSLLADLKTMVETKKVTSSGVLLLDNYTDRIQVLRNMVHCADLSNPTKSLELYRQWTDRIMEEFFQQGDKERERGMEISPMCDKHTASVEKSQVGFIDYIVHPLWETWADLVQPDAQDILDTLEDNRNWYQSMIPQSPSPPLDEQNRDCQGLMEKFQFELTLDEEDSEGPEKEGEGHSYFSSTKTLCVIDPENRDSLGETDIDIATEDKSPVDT

On to `CNc1nc2sc3c(NCCN4CCOCC4)ncnc3c2c2c1CCC(C)(C)C2`, for which the IC50 in series [1] is 9.9 nM; in series [2], 18 nM; in series [3], 4.2 nM; in series [4], 233 nM. The Papp A→B in series [5] is 13.7 ×10⁻⁶ cm/s.

With `CN(Cc1ccccc1)c1nc2sc3c(NCCN4CCOCC4)ncnc3c2c2c1CCC(C)(C)C2`, half-maximal inhibition in series [1] (IC50) required 865 nM.

As to `CC1(C)CCc2c(N3CCOCC3)nc3sc4c(NCc5ccncc5)ncnc4c3c2C1`, the IC50 is 11 nM in series [1], 19 nM in series [2], 13 nM in series [3] and 2040 nM in series [4].

Turning to `CC(C)Cc1nc2sc3c(NCCN4CCOCC4)ncnc3c2c2c1CCC(C)(C)C2`, the IC50 was determined as 7.2 nM in series [1], 6.7 nM in series [2], 39 nM in series [3] and 1280 nM in series [4]. Moreover, in series [5], the Papp A→B was 0.4 ×10⁻⁶ cm/s.

`CC1(C)Cc2c(c(N3CCOCC3)nc3sc4c(N(CCN5CCOCC5)Cc5cccnc5)ncnc4c23)CO1`: the IC50 in series [1] is 4.5 nM; in series [2], 5 nM; in series [3] it was 19 nM; in series [4], 401 nM.

As to `CN1CCN(c2nc3sc4c(NCCN5CCOCC5)ncnc4c3c3c2COC(C)(C)C3)CC1`, the IC50 in series [1] is 1200 nM.

`CC1(C)CCc2c(-c3ccoc3)nc3sc4c(NCCN5CCOCC5)ncnc4c3c2C1`: the IC50 amounted to 2.9 nM in series [1], 9 nM in series [2], 3.1 nM in series [3] and 1240 nM in series [4].

`CC1(C)Cc2c(c(N3CCOCC3)nc3sc4c(NCc5ccncc5)ncnc4c23)CO1`: the IC50 in series [1] was found to be 22 nM; in series [2], 97 nM; in series [3] it was 128 nM; in series [4], 1020 nM.

In the case of `COc1ccccc1CNc1ncnc2c1sc1nc(N3CCOCC3)c3c(c12)CC(C)(C)CC3`, the IC50 in series [1] worked out at 213 nM.

With `CN1Cc2c(N3CCOCC3)nc3sc4c(NCCN5CCOCC5)ncnc4c3c2CC1(C)C`, the IC50 was 3700 nM in series [1] and 3270 nM in series [4].

`CC1(C)Cc2c(c(N3CCOCC3)nc3sc4c(NCCN5CCCCC5)ncnc4c23)CO1` displayed an IC50 in series [1] of 284 nM.

Consider `CC1(C)Cc2c(c(N3CCOCC3)nc3sc4c(N(CCO)CCN5CCOCC5)ncnc4c23)CO1`, for which the IC50 in series [1] is 13 nM; in series [2] it was 23 nM; in series [3], 39 nM; in series [4], 537 nM.

As to `CC1(C)Cc2c(c(N3CCOCC3)nc3sc4c(NCCN5CCOCC5)ncnc4c23)CO1`, the IC50 in series [1] amounted to 26 nM; in series [2] it was 63 nM; in series [3], 604 nM; in series [4] it was 235 nM.

In the case of `CC1(C)Cc2c(c(N3CCOCC3)nc3sc4c(NCCCN5CCCC5=O)ncnc4c23)CO1`, the IC50 in series [1] was 167 nM.

`COc1ccccc1CNc1ncnc2c1sc1nc(N3CCOCC3)c3c(c12)CC(C)(C)OC3`: the IC50 worked out at 40 nM in series [1], 67 nM in series [2], 119 nM in series [3] and 1190 nM in series [4].

Turning to `CC1(C)CCc2c(N3CCOCC3)nc3sc4c(NCCN5CCOCC5)ncnc4c3c2C1`, the IC50 in series [1] amounted to 2.9 nM; in series [2], 74 nM; in series [3], 4.6 nM; in series [4], 1370 nM.

Turning to `CC1(C)CCc2c(N3CCOCC3)nc3sc4c(NCc5cccnc5)ncnc4c3c2C1`, the concentration for half-maximal inhibition (IC50) turned out to be 3.6 nM in series [1], 4.5 nM in series [2], 32 nM in series [3] and 381 nM in series [4].

Regarding `CNc1nc2sc3c(NCCN4CCOCC4)ncnc3c2c2c1COC(C)(C)C2`, in series [1], the IC50 worked out at 51 nM.

Take `CC1(C)CCc2c(N3CCOCC3)nc3sc4c(NCCCN5CCCC5=O)ncnc4c3c2C1`: the IC50 was determined as 21 nM in series [1], 18 nM in series [2], 61 nM in series [3] and 2150 nM in series [4].

In the case of `CC1(C)CCc2c(-c3ccco3)nc3sc4c(NCCN5CCOCC5)ncnc4c3c2C1`, the IC50 is 3.8 nM in series [1], 5.4 nM in series [2], 7.9 nM in series [3] and 1090 nM in series [4].

Consider `CC1(C)CCc2c(N3CCCC3)nc3sc4c(NCCN5CCOCC5)ncnc4c3c2C1`, for which the IC50 was determined as 8.05 nM in series [1], 43 nM in series [2], 11 nM in series [3] and 655 nM in series [4].

For `CN1CCN(c2nc3sc4c(NCCN5CCOCC5)ncnc4c3c3c2CCC(C)(C)C3)CC1`, the IC50 in series [1] is 95 nM.

In the case of `c1nc(NCCN2CCOCC2)c2sc3nc(N4CCOCC4)c4c(c3c2n1)CCOC4`, in series [1], half-maximal inhibition (IC50) required 1770 nM.

`CC1(C)CCc2c(N3CCOCC3)nc3sc4c(NCCN5CCOCC5)ncnc4c3c21` came in with a half-maximal inhibitory concentration (IC50) in series [1] of 274 nM.

Take `Cc1nc2sc3c(NCCN4CCOCC4)ncnc3c2c2c1CCC(C)(C)C2`: the IC50 in series [1] was 37 nM; in series [2] it was 97 nM; in series [3], 34 nM; in series [4], 912 nM.

Take `CC1(C)Cc2c(N3CCOCC3)nc3sc4c(NCCN5CCOCC5)ncnc4c3c2C1`: in series [1], the IC50 was 333 nM.

As to `CN(C)c1nc2sc3c(NCCN4CCOCC4)ncnc3c2c2c1COC(C)(C)C2`, the IC50 in series [1] is 45 nM; in series [2], 20 nM; in series [3] it was 25 nM; in series [4] it was 261 nM. The apparent permeability from apical to basolateral (Papp A→B) in series [5] came to 21.9 ×10⁻⁶ cm/s.

Take `CC1(C)Cc2c(c(N3CCOCC3)nc3sc4c(NCc5cccnc5)ncnc4c23)CO1`: the IC50 stood at 5.7 nM in series [1], 48 nM in series [2], 52 nM in series [3] and 639 nM in series [4].

For `COc1ccc(C2CNC(=O)C2)cc1OC1CCCC1` (stereo not given) [ROLIPRAM], the IC50 in series [4] was 1480 nM. That is a single-digit micromolar value.

Turning to `CCC1(C)Cc2c(c(N3CCOCC3)nc3sc4c(NCCN5CCOCC5)ncnc4c23)CO1` (stereo not given), the IC50 in series [1] worked out at 90 nM; in series [4], 2040 nM.

`CC1(C)CCc2c(N3CCOCC3)nc3sc4c(N(CCO)CCN5CCOCC5)ncnc4c3c2C1`: the IC50 is 2.8 nM in series [1], 6.4 nM in series [2], 1.8 nM in series [3] and 327 nM in series [4].

Broadly, the IC50 is the point on the concentration scale where inhibition reaches its midpoint. A low value points to greater potency in that assay. By Papp A→B is commonly meant how fast a substance crosses the layer from the apical side.

These data come from ChEMBL document CHEMBL1255195, “Synthesis and biological activity of pyrido[3',2':4,5]thieno[3,2-d]pyrimidines as phosphodiesterase type 4 inhibitors” (J Med Chem, 2010).
